Source: ChEMBL document CHEMBL1138569, “A facile synthesis of novel biologically active 4-hydroxy-N'-(benzylidene)-2H-benzo[e][1,2]thiazine-3-carbohydrazide 1,1-dioxides” (2009)
Active and inactive are the calls of the source. The calls are words filed in the database; no cut-off is given here.

These compounds were tested on Pseudomonas aeruginosa (assay: Antibacterial activity against Pseudomonas aeruginosa at 10 ug/disk by agar well diffusion method). Conditions: read-out: IZ.
Assay type: functional
Summary of the method: (§1)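 Agar well diffusion with imipenem as the standard at 10 µg per disc, run alongside 6 mm wells and a DMSO-only control. Read-out: inhibition zone diameter (mm).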
C[C@@H](O)[C@H]1C(=O)N2C(C(=O)O)=C(SCCNC=N)C[C@H]12 [IMIPENEM ANHYDROUS] gave a zone of inhibition at 10 µg/disc of 32 mm.

The compounds below were run on Bacillus subtilis (assay: Antibacterial activity against Bacillus subtilis at 10 ug/disk by agar well diffusion method). Conditions: read-out: IZ.
Assay type: functional
Summary of the method: as §1
C[C@@H](O)[C@H]1C(=O)N2C(C(=O)O)=C(SCCNC=N)C[C@H]12 [IMIPENEM ANHYDROUS] was tested, and the zone of inhibition at 10 µg/disc was 36 mm.

Each compound was assayed on Salmonella enterica subsp. enterica serovar Typhi str. CT18 (assay: Antibacterial activity against Salmonella typhi at 1 mg/ml by agar well diffusion method). Conditions: not given.
Assay type: functional
Summary of the method: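 Agar well diffusion against Salmonella typhi. Samples were dissolved in DMSO at 1 mg per ml and applied to 6 mm diameter wells. A solvent-only well served as control. Activity was read as inhibition zone diameter in mm.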
O=C(N/N=C/c1cccc(Cl)c1)C1=C(O)c2ccccc2S(=O)(=O)N1 was tested, and the “inhibition zone (IZ)” value was “inactive”.
With O=C(N/N=C/c1ccccc1Cl)C1=C(O)c2ccccc2S(=O)(=O)N1 the “inhibition zone (IZ)” value was “inactive”.
With COc1ccc(O)c(C(C)(C)C)c1.COc1ccc(O)cc1C(C)(C)C the “inhibition zone (IZ)” value was “inactive”.
For O=C(N/N=C/c1ccc(Cl)cc1)C1=C(O)c2ccccc2S(=O)(=O)N1, the “inhibition zone (IZ)” value was “inactive”.
In the case of O=C(N/N=C/c1ccccc1)C1=C(O)c2ccccc2S(=O)(=O)N1, the “inhibition zone (IZ)” value is reported as “inactive”.
In the case of COc1ccc(/C=N/NC(=O)C2=C(O)c3ccccc3S(=O)(=O)N2)c(OC)c1, the “inhibition zone (IZ)” value is reported as “inactive”.
COc1ccc(/C=N/NC(=O)C2=C(O)c3ccccc3S(=O)(=O)N2)cc1 was tested, and the “inhibition zone (IZ)” value was “inactive”.

The compounds below were run on Escherichia coli (assay: Antibacterial activity against Escherichia coli at 10 ug/disk by agar well diffusion method). Conditions: read-out: IZ.
Assay type: functional
Summary of the method: as §1
Work on C[C@@H](O)[C@H]1C(=O)N2C(C(=O)O)=C(SCCNC=N)C[C@H]12 [IMIPENEM ANHYDROUS] yielded a zone of inhibition at 10 µg/disc of 30 mm.

What follows are compounds tested on Staphylococcus aureus (assay: Antibacterial activity against Staphylococcus aureus at 1 mg/ml by agar well diffusion method). Conditions: not given.
Assay type: functional
Summary of the method: (§2)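 Agar well diffusion; compounds loaded into 6 mm wells at 1 mg per ml DMSO, with a DMSO-only (0) control. Read-out: inhibition zone diameter (mm).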
O=C(N/N=C/c1cccc(Cl)c1)C1=C(O)c2ccccc2S(=O)(=O)N1 was tested, and the “inhibition zone (IZ)” value was “inactive”.
With O=C(N/N=C/c1ccccc1Cl)C1=C(O)c2ccccc2S(=O)(=O)N1 the “inhibition zone (IZ)” value was “inactive”.
In the case of COc1ccc(O)c(C(C)(C)C)c1.COc1ccc(O)cc1C(C)(C)C, the “inhibition zone (IZ)” value is reported as “inactive”.
For O=C(N/N=C/c1ccc(Cl)cc1)C1=C(O)c2ccccc2S(=O)(=O)N1, the “inhibition zone (IZ)” value was “inactive”.
For O=C(N/N=C/c1ccccc1)C1=C(O)c2ccccc2S(=O)(=O)N1, the “inhibition zone (IZ)” value was “inactive”.
In the case of COc1ccc(/C=N/NC(=O)C2=C(O)c3ccccc3S(=O)(=O)N2)c(OC)c1, the “inhibition zone (IZ)” value is reported as “inactive”.

Same assay, conditions: read-out: IZ
COc1ccc(/C=N/NC(=O)C2=C(O)c3ccccc3S(=O)(=O)N2)cc1 showed a zone of inhibition at 1000 µg/mL of 12 mm.

What follows are compounds tested on Salmonella enterica subsp. enterica serovar Typhi str. CT18 (assay: Antibacterial activity against Salmonella typhi at 10 ug/disk by agar well diffusion method). Conditions: read-out: IZ.
Assay type: functional
Summary of the method: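 Agar well diffusion against Salmonella typhi, using the reference antibiotic imipenem applied at 10 µg per disc alongside 6 mm sample wells. Activity was read as inhibition zone diameter in mm.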
With C[C@@H](O)[C@H]1C(=O)N2C(C(=O)O)=C(SCCNC=N)C[C@H]12 [IMIPENEM ANHYDROUS] the zone of inhibition at 10 µg/disc was 30 mm.

The compounds below were run on Radical scavenging activity (assay: Antioxidant activity assessed as DPPH radical scavenging activity after 30 mins). Conditions: not given.
Assay type: functional
Set-up: concentration or dose not given beside the values
Summary of the method: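 Test sample (0.5 mM stock in DMSO, 5 µL) mixed with 95 µL DPPH in ethanol and incubated at 37 °C for 30 min. Absorbance read at 515 nm. Percent radical scavenging calculated against a DMSO-containing control; 3-tert-butyl-4-hydroxyanisole used as reference.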
O=C(N/N=C/c1cccc(Cl)c1)C1=C(O)c2ccccc2S(=O)(=O)N1 showed an Activity of 23.8%.
With O=C(N/N=C/c1ccccc1Cl)C1=C(O)c2ccccc2S(=O)(=O)N1 the Activity was 57.4%.
Compound COc1ccc(O)c(C(C)(C)C)c1.COc1ccc(O)cc1C(C)(C)C has an Activity of 92.6%.
With O=C(N/N=C/c1ccc(Cl)cc1)C1=C(O)c2ccccc2S(=O)(=O)N1 the Activity was 21.2%.
With O=C(N/N=C/c1ccccc1)C1=C(O)c2ccccc2S(=O)(=O)N1 the Activity was 37.6%.
For COc1ccc(/C=N/NC(=O)C2=C(O)c3ccccc3S(=O)(=O)N2)c(OC)c1, the Activity was 68.2%.
COc1ccc(/C=N/NC(=O)C2=C(O)c3ccccc3S(=O)(=O)N2)cc1 gave an Activity of 43.7%.

These compounds were tested on Shigella flexneri (assay: Antibacterial activity against Shigella flexneri at 1 mg/ml by agar well diffusion method). Conditions: not given.
Assay type: functional
Summary of the method: as §2
For O=C(N/N=C/c1cccc(Cl)c1)C1=C(O)c2ccccc2S(=O)(=O)N1, the “inhibition zone (IZ)” value was “inactive”.
In the case of O=C(N/N=C/c1ccccc1Cl)C1=C(O)c2ccccc2S(=O)(=O)N1, the “inhibition zone (IZ)” value is reported as “inactive”.
With COc1ccc(O)c(C(C)(C)C)c1.COc1ccc(O)cc1C(C)(C)C the “inhibition zone (IZ)” value was “inactive”.
O=C(N/N=C/c1ccc(Cl)cc1)C1=C(O)c2ccccc2S(=O)(=O)N1 was tested, and the “inhibition zone (IZ)” value was “inactive”.
O=C(N/N=C/c1ccccc1)C1=C(O)c2ccccc2S(=O)(=O)N1 was tested, and the “inhibition zone (IZ)” value was “inactive”.
With COc1ccc(/C=N/NC(=O)C2=C(O)c3ccccc3S(=O)(=O)N2)c(OC)c1 the “inhibition zone (IZ)” value was “inactive”.
COc1ccc(/C=N/NC(=O)C2=C(O)c3ccccc3S(=O)(=O)N2)cc1 was tested, and the “inhibition zone (IZ)” value was “inactive”.

Each compound was assayed on Escherichia coli (assay: Antibacterial activity against Escherichia coli at 1 mg/ml by agar well diffusion method). Conditions: not given.
Assay type: functional, organism-based
Summary of the method: as §2
In the case of O=C(N/N=C/c1cccc(Cl)c1)C1=C(O)c2ccccc2S(=O)(=O)N1, the “inhibition zone (IZ)” value is reported as “inactive”.
O=C(N/N=C/c1ccccc1Cl)C1=C(O)c2ccccc2S(=O)(=O)N1 was tested, and the “inhibition zone (IZ)” value was “inactive”.
For COc1ccc(O)c(C(C)(C)C)c1.COc1ccc(O)cc1C(C)(C)C, the “inhibition zone (IZ)” value was “inactive”.
In the case of O=C(N/N=C/c1ccc(Cl)cc1)C1=C(O)c2ccccc2S(=O)(=O)N1, the “inhibition zone (IZ)” value is reported as “inactive”.
In the case of O=C(N/N=C/c1ccccc1)C1=C(O)c2ccccc2S(=O)(=O)N1, the “inhibition zone (IZ)” value is reported as “inactive”.
COc1ccc(/C=N/NC(=O)C2=C(O)c3ccccc3S(=O)(=O)N2)c(OC)c1 was tested, and the “inhibition zone (IZ)” value was “inactive”.
With COc1ccc(/C=N/NC(=O)C2=C(O)c3ccccc3S(=O)(=O)N2)cc1 the “inhibition zone (IZ)” value was “inactive”.

What follows are compounds tested on Shigella flexneri (assay: Antibacterial activity against Shigella flexneri at 10 ug/disk by agar well diffusion method). Conditions: read-out: IZ.
Assay type: functional
Summary of the method: as §1
C[C@@H](O)[C@H]1C(=O)N2C(C(=O)O)=C(SCCNC=N)C[C@H]12 [IMIPENEM ANHYDROUS] showed a zone of inhibition at 10 µg/disc of 37 mm.

The compounds below were run on Bacillus subtilis (assay: Antibacterial activity against Bacillus subtilis at 1 mg/ml by agar well diffusion method). Conditions: not given.
Assay type: functional, organism-based
Summary of the method: as §2
In the case of O=C(N/N=C/c1cccc(Cl)c1)C1=C(O)c2ccccc2S(=O)(=O)N1, the “inhibition zone (IZ)” value is reported as “inactive”.
For O=C(N/N=C/c1ccccc1Cl)C1=C(O)c2ccccc2S(=O)(=O)N1, the “inhibition zone (IZ)” value was “inactive”.
For COc1ccc(O)c(C(C)(C)C)c1.COc1ccc(O)cc1C(C)(C)C, the “inhibition zone (IZ)” value was “inactive”.
In the case of O=C(N/N=C/c1ccc(Cl)cc1)C1=C(O)c2ccccc2S(=O)(=O)N1, the “inhibition zone (IZ)” value is reported as “inactive”.
For O=C(N/N=C/c1ccccc1)C1=C(O)c2ccccc2S(=O)(=O)N1, the “inhibition zone (IZ)” value was “inactive”.
In the case of COc1ccc(/C=N/NC(=O)C2=C(O)c3ccccc3S(=O)(=O)N2)c(OC)c1, the “inhibition zone (IZ)” value is reported as “inactive”.
COc1ccc(/C=N/NC(=O)C2=C(O)c3ccccc3S(=O)(=O)N2)cc1 was tested, and the “inhibition zone (IZ)” value was “inactive”.

What follows are compounds tested on Staphylococcus aureus (assay: Antibacterial activity against Staphylococcus aureus at 10 ug/disk by agar well diffusion method). Conditions: read-out: IZ.
Assay type: functional
Summary of the method: as §1
Compound C[C@@H](O)[C@H]1C(=O)N2C(C(=O)O)=C(SCCNC=N)C[C@H]12 [IMIPENEM ANHYDROUS] has a zone of inhibition at 10 µg/disc of 26 mm.

What follows are compounds tested on Pseudomonas aeruginosa (assay: Antibacterial activity against Pseudomonas aeruginosa at 1 mg/ml by agar well diffusion method). Conditions: not given.
Assay type: functional, organism-based
Summary of the method: as §2
O=C(N/N=C/c1cccc(Cl)c1)C1=C(O)c2ccccc2S(=O)(=O)N1 was tested, and the “inhibition zone (IZ)” value was “inactive”.
With O=C(N/N=C/c1ccccc1Cl)C1=C(O)c2ccccc2S(=O)(=O)N1 the “inhibition zone (IZ)” value was “inactive”.
With COc1ccc(O)c(C(C)(C)C)c1.COc1ccc(O)cc1C(C)(C)C the “inhibition zone (IZ)” value was “inactive”.
With O=C(N/N=C/c1ccc(Cl)cc1)C1=C(O)c2ccccc2S(=O)(=O)N1 the “inhibition zone (IZ)” value was “inactive”.
O=C(N/N=C/c1ccccc1)C1=C(O)c2ccccc2S(=O)(=O)N1 was tested, and the “inhibition zone (IZ)” value was “inactive”.
COc1ccc(/C=N/NC(=O)C2=C(O)c3ccccc3S(=O)(=O)N2)c(OC)c1 was tested, and the “inhibition zone (IZ)” value was “inactive”.
With COc1ccc(/C=N/NC(=O)C2=C(O)c3ccccc3S(=O)(=O)N2)cc1 the “inhibition zone (IZ)” value was “inactive”.
